Calls of active or inactive are those of the source. No cut-off for these calls is given here.
What was measured:
U-251 [1] = experiment: Antiproliferative activity against human U-251 cells assessed as reduction in cell viability by measuring total mitochondrial respiration incubated for 72 hrs by MTT assay; assay type: functional, cell-based; conditions: U-251, 72 h
Summary of the method: (§1)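 Adherent tumour lines grown in HEPES-buffered RPMI-1640 with 10% heat-inactivated FCS, 2 mM L-glutamine, 0.01% sodium pyruvate, penicillin/streptomycin, 37 °C, 5% CO2. Seeding per well: MCF-7 7 × 10³, MDA-MB-231 4 × 10³, MDA-MB-361 6 × 10³, U251 2 × 10³. Cells seeded overnight, then exposed to a dose range for 72 h from 20 mM DMSO stocks diluted in medium. Washed, fixed, read by MTT or CV. IC50 given as mean ± SD of at least three independent experiments.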

U-251 [2] = experiment: Antiproliferative activity against human U-251 cells assessed as reduction in cell viability by measuring number of adherent cells incubated for 72 hrs by crystal violet staining based assay; assay type: functional; conditions: U-251, 72 h; summary of the method: as §1
MCF7 [3] = experiment: Antiproliferative activity against human MCF7 cells assessed as reduction in cell viability by measuring total mitochondrial respiration incubated for 72 hrs by MTT assay; assay type: functional, cell-based; conditions: MCF7, 72 h; summary of the method: as §1
MCF7 [4] = experiment: Antiproliferative activity against human MCF7 cells assessed as reduction in cell viability by measuring number of adherent cells incubated for 72 hrs by crystal violet staining based assay; assay type: functional; conditions: MCF7, 72 h; summary of the method: as §1
MDA-MB-361 [5] = experiment: Antiproliferative activity against human MDA-MB-361 cells assessed as reduction in cell viability by measuring total mitochondrial respiration incubated for 72 hrs by MTT assay; assay type: functional, cell-based; conditions: MDA-MB-361, 72 h; summary of the method: as §1
MDA-MB-361 [6] = experiment: Antiproliferative activity against human MDA-MB-361 cells assessed as reduction in cell viability by measuring number of adherent cells incubated for 72 hrs by crystal violet staining based assay; assay type: functional; conditions: MDA-MB-361, 72 h; summary of the method: as §1
MDA-MB-231 [7] = experiment: Antiproliferative activity against human MDA-MB-231 cells assessed as reduction in cell viability by measuring total mitochondrial respiration incubated for 72 hrs by MTT assay; assay type: functional, cell-based; conditions: MDA-MB-231, 72 h; summary of the method: as §1
MDA-MB-231 [8] = experiment: Antiproliferative activity against human MDA-MB-231 cells assessed as reduction in cell viability by measuring number of adherent cells incubated for 72 hrs by crystal violet staining based assay; assay type: functional; conditions: MDA-MB-231, 72 h; summary of the method: as §1
MDA-MB-231 [9] = experiment: Induction of apoptosis in human MDA-MB-231 cells assessed as viable cells at IC50 concentration incubated for 72 hrs by Annexin V/propidium iodide staining based flow cytometry analysis (reference value: 95.0 %); assay type: functional
MDA-MB-231 [10] = experiment: Induction of apoptosis in human MDA-MB-231 cells assessed as early apoptotic cells at IC50 concentration incubated for 72 hrs by Annexin V/propidium iodide staining based flow cytometry analysis (reference value: 0.72 %); assay type: functional
MDA-MB-231 [11] = experiment: Induction of apoptosis in human MDA-MB-231 cells assessed as late apoptotic cells at IC50 concentration incubated for 72 hrs by Annexin V/propidium iodide staining based flow cytometry analysis (reference value: 3.19 %); assay type: functional
MDA-MB-231 [12] = experiment: Induction of apoptosis in human MDA-MB-231 cells assessed as necrotic cells at IC50 concentration incubated for 72 hrs by Annexin V/propidium iodide staining based flow cytometry analysis (reference value: 1.11 %); assay type: functional
[13] = Cytotoxicity against mouse Peritoneal exudate cell assessed as reduction in cell viability by measuring total mitochondrial respiration incubated for 72 hrs by MTT assay; assay type: toxicity, cell-based; conditions: peritoneal exudate cells
Summary of the method: (§2)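 Mouse peritoneal exudate cells were exposed to a dose range for 72 h, and viability was read by MTT (mitochondrial respiration) or CV (adherent cells). Compounds came from 20 mM DMSO stocks diluted in medium. IC50 given as mean ± SD.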

[14] = Cytotoxicity against mouse Peritoneal exudate cell assessed as reduction in cell viability by measuring number of adherent cells incubated for 72 hrs by crystal violet staining based assay; assay type: toxicity; summary of the method: as §2
MDA-MB-231 [15] = experiment: Induction of apoptosis in human MDA-MB-231 cells assessed as increase in cell nuclei incubated for 72 hrs by propidium iodide staining based fluorescence microscopy analysis; assay type: functional
MDA-MB-231 [16] = experiment: Induction of apoptosis in human MDA-MB-231 cells assessed as abnormal cell size incubated for 72 hrs by propidium iodide staining based fluorescence microscopy analysis; assay type: functional
MDA-MB-231 [17] = experiment: Induction of apoptosis in human MDA-MB-231 cells assessed as caspase activation incubated for 72 hrs by Apostat staining based flow cytometry analysis; assay type: functional, cell-based
MDA-MB-231 [18] = experiment: Induction of ROS production in human MDA-MB-231 cells assessed as oxidative burst incubated for 72 hrs by DHR staining based flow cytometry analysis; assay type: functional, cell-based
Summary of the method: (§3)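 MDA-MB-231 cells were treated for 72 h, then pre-stained with 1 µM dihydrorhodamine 123 for 20 min at 37 °C. After PBS washing and trypsinisation, ROS/RNS were read by flow cytometry.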

MDA-MB-231 [19] = experiment: Induction of RNS production in human MDA-MB-231 cells assessed as oxidative burst incubated for 72 hrs by DHR staining based flow cytometry analysis; assay type: functional, cell-based; summary of the method: as §3
MDA-MB-231 [20] = experiment: Induction of autophagy in human MDA-MB-231 cells at IC50 concentration incubated for 72 hrs by acridine orange staining based flow cytometry analysis; assay type: functional, cell-based
MDA-MB-231 [21] = experiment: Antiproliferative activity against human MDA-MB-231 cells assessed as reduction in cell viability at IC50 concentration incubated for 72 hrs in presence of 3-MA by crystal violet staining based assay; assay type: functional
MDA-MB-231 [22] = experiment: Antiproliferative activity against human MDA-MB-231 cells assessed as reduction in cell viability at IC50 concentration incubated for 72 hrs in presence of chloroquine by crystal violet staining based assay; assay type: functional
[23] = (§4) Selectivity index, ratio of IC50 for cytotoxicity against mouse Peritoneal exudate cell assessed as reduction in cell viability by measuring total mitochondrial respiration to IC50 for antiproliferative activity against human MDA-MB-231 cells assessed as reduction in cell viability by measuring total mitochondrial respiration; assay type: toxicity, cell-based; conditions: mouse peritoneal exudate cells versus human MDA-MB-231 cells, read-out: Ratio IC50
Summary of the method: (§5)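 Selectivity index is the IC50 in normal mouse peritoneal exudate cells divided by the IC50 in MDA-MB-231. Both IC50s come from 72 h dose-range treatment, read by the same assay: CV (adherent cells) or MTT (mitochondrial respiration).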

[24] = as §4, with “number of adherent cells” for “total mitochondrial respiration”; assay type: toxicity, cell-based; conditions: mouse peritoneal exudate cells versus human MDA-MB-231 cells, read-out: Ratio IC50; summary of the method: as §5
MDA-MB-231 [25] = experiment: Induction of apoptosis in human MDA-MB-231 cells assessed as chromatin condensation incubated for 72 hrs by propidium iodide staining based fluorescence microscopy analysis; assay type: functional, cell-based
MDA-MB-231 [26] = experiment: Induction of apoptosis in human MDA-MB-231 cells assessed as abnormal cell shape incubated for 72 hrs by propidium iodide staining based fluorescence microscopy analysis; assay type: functional
MDA-MB-231 [27] = experiment: Induction of autophagy in human MDA-MB-231 cells assessed as increase in granularity of the cellular cytoplasm at IC50 concentration incubated for 72 hrs by flow cytometric analysis

| IC50 (U-251 [1]) | IC50 (U-251 [2]) | IC50 (MCF7 [3]) | IC50 (MCF7 [4]) | IC50 (MDA-MB-361 [5]) | IC50 (MDA-MB-361 [6]) | IC50 (MDA-MB-231 [7]) | IC50 (MDA-MB-231 [8]) | SMILES | Activity (MDA-MB-231 [9]) | Activity (MDA-MB-231 [10]) | Activity (MDA-MB-231 [11]) | Activity (MDA-MB-231 [12]) | IC50 at 72 h [13] | IC50 at 72 h [14] | Activity (MDA-MB-231 [15]) | Activity (MDA-MB-231 [16]) | Activity (MDA-MB-231 [17]) | Activity (MDA-MB-231 [18]) | Activity (MDA-MB-231 [19]) | Activity (MDA-MB-231 [20]) | other results |
| --- | --- | --- | --- | --- | --- | --- | --- | --- | --- | --- | --- | --- | --- | --- | --- | --- | --- | --- | --- | --- | --- |
| 2.2 µM | 2.6 µM | 2.15 µM | 2.4 µM | 6.3 µM | > 100 µM | 1.6 µM | 1.5 µM | COc1ccc(-c2sc3cc(OC)ccc3c2C(=O)c2ccc(OCc3ccnc(-c4ccccn4)c3)cc2)cc1 | 46.4% | 29.3% | 23.3% | 1.01% | 15.4 µM | 18.9 µM | Active | Active | Active | Active | Active | Active | Activity (MDA-MB-231 [21]): Active; Activity (MDA-MB-231 [22]): Active; selectivity ratio [23]: 9.5; selectivity ratio [24]: 12.6; Activity (MDA-MB-231 [25]): Active; Activity (MDA-MB-231 [26]): Active; Activity (MDA-MB-231 [27]): Active |
| 19.2 µM | 23.4 µM | 16.8 µM | 21.4 µM | 22.2 µM | 38.9 µM | 19.1 µM | 22 µM | O=C(c1ccc(OCCN2CCCCC2)cc1)c1c(-c2ccc(O)cc2)sc2cc(O)ccc12 [RALOXIFENE] | 67% | 20.6% | 11.5% | 0.93% | 18.3 µM | 20.4 µM | Active | Active | Active | Active | Active | Active | Activity (MDA-MB-231 [21]): Active; Activity (MDA-MB-231 [22]): Active; Activity (MDA-MB-231 [25]): Active; Activity (MDA-MB-231 [26]): Active; Activity (MDA-MB-231 [27]): Active |
